Residues, ends and D or L forms follow the SMILES beside them.
How the values were obtained:
[1] = species: Mus musculus; experiment: In vitro inhibitory concentration necessary to neutralize Escherichia coli 1,4''-diphosphoryl lipid A; assay type: functional, organism-based
In short: (§1)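 Chromogenic Limulus amebocyte lysate assay, which detects free LPS or diphosphoryl lipid A left unneutralized by the test compound. Compounds were tested by 2-fold serial dilution. IC50 is the concentration that neutralizes 50% of the LPS or lipid A in vitro.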

[2] = system: Mus musculus; experiment: Ratio of percent of Tumor necrosis factor alpha measured in the presence with respect to that measured when animals were treated only with LPS;Mice were intraperitoneally injected with 10 ug of LPS alone or premixed with 20 ug of each compound; assay type: functional
In short: (§2)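 Mice were given 10 µg LPS ip, either alone or premixed with 20 µg compound in PBS containing 40% DMSO. Mice were bled after 1 h and serum TNF-α was measured by ELISA. Values are % of the TNF-α in mice given LPS alone (100%), as mean ± SD of seven mice per group.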

[3] = species: Mus musculus; experiment: In vitro inhibitory concentration necessary to neutralize Gram-negative bacterial lipopolysaccharide in mouse model; assay type: functional, organism-based; in short: as §1
[4] = system: Mus musculus; experiment: Ratio of percent of Tumor necrosis factor alpha measured in the presence with respect to that measured when animals were treated only with LPS;Mice were intraperitoneally injected with 10 ug of LPS alone or premixed with 20 ug of each compound;ND= Not determined; assay type: functional; in short: as §2
[5] = system: Mus musculus; experiment: Ratio of percent of Tumor necrosis factor alpha measured in the presence with respect to that measured when animals were treated only with LPS;Mice were intraperitoneally injected with 10 ug of LPS alone or premixed with 100 ug of compound; assay type: functional, organism-based
In short: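 Mice were given 10 µg LPS ip, alone or premixed with the test agent (peptoids 20 µg in PBS with 40% DMSO; polymyxin B or LALF-14 100 µg). Sera were collected after 1 h and TNF-α measured by ELISA. Values are % of the LPS-only TNF-α level, mean ± SD, seven mice per group.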

COc1ccc(CCN(CC(=O)N(CCC(c2ccccc2)c2ccccc2)CC(N)=O)C(=O)CNCCC(c2ccccc2)c2ccccc2)cc1
IC50 [1]: > 250 µM
Ratio [2]: 10
IC50 ([3]; Mus musculus): 50 µM

CC(C)C[C@@H]1NC(=O)[C@H](CCCN=C(N)N)NC(=O)[C@H](CCCN=C(N)N)NC(=O)[C@H](Cc2ccccc2)NC(=O)[C@H]([C@@H](C)O)NC(=O)[C@@H]2CCCN2C(=O)[C@H](CCCCN)NC(=O)[C@@H](NC(=O)CN)CSSC[C@@H](C(=O)NCC(=O)O)NC(=O)[C@H](CCCCN)NC(=O)[C@H](Cc2ccc(O)cc2)NC(=O)[C@H](CCCCN)NC(=O)[C@H](Cc2c[nH]c3ccccc23)NC(=O)[C@H](CCCCN)NC1=O (HELM PEPTIDE1{G.C.K.P.T.F.R.R.L.K.W.K.Y.K.C.G}$PEPTIDE1,PEPTIDE1,2:R3-15:R3$$$V2.0) [listing 1 of 2 here]
IC50 [1]: 40 µM
IC50 ([3]; Mus musculus): 64 µM

CC(C)C[C@@H]1NC(=O)[C@H](CCCN=C(N)N)NC(=O)[C@H](CCCN=C(N)N)NC(=O)[C@H](Cc2ccccc2)NC(=O)[C@H]([C@@H](C)O)NC(=O)[C@@H]2CCCN2C(=O)[C@H](CCCCN)NC(=O)[C@@H](NC(=O)CN)CSSC[C@@H](C(=O)NCC(=O)O)NC(=O)[C@H](CCCCN)NC(=O)[C@H](Cc2ccc(O)cc2)NC(=O)[C@H](CCCCN)NC(=O)[C@H](Cc2c[nH]c3ccccc23)NC(=O)[C@H](CCCCN)NC1=O (HELM PEPTIDE1{G.C.K.P.T.F.R.R.L.K.W.K.Y.K.C.G}$PEPTIDE1,PEPTIDE1,2:R3-15:R3$$$V2.0) [listing 2 of 2 here]
Ratio [4]: 67

NC(=O)CN(CCC(c1ccccc1)c1ccccc1)C(=O)CN(CCC(c1ccccc1)c1ccccc1)C(=O)CNCC1CCCO1 (stereo unspecified) [TRIMER I]
IC50 [1]: 250 µM
Ratio [2]: 71
IC50 ([3]; Mus musculus): 40 µM

POLYMYXIN B [listing 1 of 2 here]
IC50 [3]: < 0.0001 µM

POLYMYXIN B [listing 2 of 2 here]
Ratio [5]: 5

Reference: ChEMBL document CHEMBL1144442, “Identification from a positional scanning peptoid library of in vivo active compounds that neutralize bacterial endotoxins” (J Med Chem, 2005)
